Assay results as given in ChEMBL document CHEMBL4266059, “Synthesis of Cyanoenone-Modified Diterpenoid Analogs as Novel Bmi-1-Mediated Antitumor Agents” (ACS Med Chem Lett, 2018).
Activity calls are given as the source filed them. The rule behind the calls is not given here.

What was measured:
HCT-116 [1] = assay: Antiproliferative activity against human HCT116 cells after 72 hrs by SRB assay; format: functional, cell-based; conditions: HCT-116, 72 h
HT-29 = assay: Antiproliferative activity against human HT-29 cells after 72 hrs by SRB assay; format: functional, cell-based; conditions: HT-29, 72 h
HCT-8 = assay: Antiproliferative activity against human HCT8 cells after 72 hrs by SRB assay; format: functional, cell-based; conditions: HCT-8, 72 h
[2] = Antiproliferative activity against HAF after 72 hrs by SRB assay; design: species or system Homo sapiens
[3] = Selectivity index, ratio of IC50 for HAF to IC50 for human HCT116 cells; format: toxicity; conditions: HAF cells versus HCT116 cells, read-out: Ratio IC50
[4] = Selectivity index, ratio of IC50 for HAF to IC50 for human HT-29 cells; format: toxicity; conditions: HAF cells versus HT-29 cells, read-out: Ratio IC50
[5] = Selectivity index, ratio of IC50 for HAF to IC50 for human HCT8 cells; format: toxicity; conditions: HAF cells versus HCT8 cells, read-out: Ratio IC50
HCT-116 [6] = assay: Potency index, ratio of PTC-209 IC50 to compound IC50 for antiproliferative activity against human HCT116 cells; format: functional
HCT-116 [7] = assay: Inhibition of Bmi1 protein expression in human HCT116 cells after 8 hrs by Western blot analysis; format: functional, cell-based
HCT-116 [8] = assay: Effect on total H2A protein expression in human HCT116 cells at 0.5 to 4 uM after 8 hrs by Western blot analysis; format: functional, cell-based
Method in brief: (§1)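 HCT116 cells treated with test agents at the indicated concentrations for 8 h. Bmi-1, H2A-K119 ubiquitinated H2A (ub-H2A), total H2A and Ring1b detected by Western blot.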

HCT-116 [9] = assay: Effect on total Ring1b protein expression in human HCT116 cells at 0.5 to 4 uM after 8 hrs by Western blot analysis; format: functional, cell-based; method in brief: as §1
[10] = biological target: T1, Polycomb complex protein BMI-1 (Homo sapiens) (UniProt P35226); assay: Inhibition of Bmi1 in human HCT116 cells assessed as reduction in H2A-K119Ub level after 8 hrs by Western blot analysis; format: cell-based; method in brief: as §1
T1 sequence (whole entry): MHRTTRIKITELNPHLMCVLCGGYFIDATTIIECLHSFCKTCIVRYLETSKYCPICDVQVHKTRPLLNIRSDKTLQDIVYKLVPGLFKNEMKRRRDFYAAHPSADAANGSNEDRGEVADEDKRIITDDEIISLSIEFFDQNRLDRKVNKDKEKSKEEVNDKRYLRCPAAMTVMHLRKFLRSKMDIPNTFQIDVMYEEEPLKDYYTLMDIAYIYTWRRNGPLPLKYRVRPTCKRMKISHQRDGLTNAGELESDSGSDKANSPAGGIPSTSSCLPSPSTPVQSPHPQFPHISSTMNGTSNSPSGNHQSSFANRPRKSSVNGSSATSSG

HCT-116 [11] = assay: Antimigratory activity against human HCT116 cells after 24 hrs by crystal violet staining based transwell migration assay; format: functional, cell-based
Method in brief: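 HCT116 cells were tested for migration through a transwell chamber at 0.5 and 1 μM, compared against an untreated (0 μM) control. Significance was assessed versus that control.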

HCT-116 [12] = assay: Inhibition of colony formation in human HCT116 cells at 0.1 to 0.4 uM after 7 days by crystal violet staining based assay; format: functional, cell-based
HCT-116 [13] = assay: Inhibition of cancer stem cell proliferation in human HCT116 cells assessed as CD133/CD44-positive cell population at 1 uM after 48 hrs by flow cytometry (reference value: 85.1 to 86.6%); format: functional; design: scale not given: the % may be the effect or the level left
HCT-116 [14] = assay: Induction of apoptosis in human HCT116 cells at 1 uM after 48 hrs by Annexin V/propidium iodide staining based flow cytometry relative to control; format: functional
HCT-116 [15] = assay: Antitumor activity against human HCT116 cells xenografted in nude mouse assessed as tumor growth inhibition at 10 mg/kg/day, ip for 18 days; format: functional, organism-based
Method in brief: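 Nude mice bearing subcutaneous HCT116 tumors, randomized four groups (n = 6 each), including a DMSO vehicle group. Dosing was intraperitoneal once daily for 18 days, then sacrifice. Removed tumors were weighed and tumor volume recorded, and body weight was followed. Significance was tested versus vehicle control.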

Mus musculus [16] = assay: Toxicity in nude mouse xenografted with human HCT116 cells assessed as change in body weight at 10 mg/kg/day, ip for 18 days; format: organism-based; conditions: in vivo, 432 h
HCT-116 [17] = assay: Antitumor activity against human HCT116 cells xenografted in nude mouse assessed as reduction in Ki67 expression in tumor at 10 mg/kg/day, ip for 18 days by IHC analysis; format: functional, organism-based
Method in brief: (§2)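 Subcutaneous HCT116 xenografts in nude mice, randomized into groups of n = 6. Dosing was daily intraperitoneal injection for 18 days with DMSO as vehicle control. Mice were then sacrificed, and excised tumors were stained by immunohistochemistry for Ki67 and Bmi-1, compared with vehicle-treated controls.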

Mus musculus [18] = assay: Decrease in Bmi1 expression in tumors of nude mouse xenografted with human HCT116 cells at 10 mg/kg/day, ip for 18 days by IHC analysis; format: functional, organism-based; method in brief: as §2

SMILES	IC50 (HCT-116 [1]) [µM]	IC50 (HT-29) [µM]	IC50 (HCT-8) [µM]	IC50 [2] [µM]	selectivity ratio [3]	selectivity ratio [4]	selectivity ratio [5]	further results
COc1cc2c(cc1C(=O)Nc1ccc(N)cc1)CC[C@H]1C(C)(C)C(=O)C(C#N)=C[C@]21C	0.75	–	–	–	–	–	–	–
COc1cc2c(cc1C(=O)Nc1ccc(OC(F)(F)F)cc1)CC[C@H]1C(C)(C)C(=O)C(C#N)=C[C@]21C	0.3	0.54	0.6	3.22	5.4 to 10.7	5.4 to 10.7	5.4 to 10.7	Ratio IC50 (HCT-116 [6]): 2
COc1cc2c(cc1C(=O)Nc1ccc(C(F)(F)F)cc1)CC[C@H]1C(C)(C)C(=O)C(C#N)=C[C@]21C	0.32	–	–	–	–	–	–	–
COC(=O)[C@]12CCC(C)(C)C[C@H]1[C@H]1C(=O)C=C3[C@@]4(C)C=C(C#N)C(=O)C(C)(C)[C@@H]4CC[C@@]3(C)[C@]1(C)CC2 [BARDOXOLONE METHYL]	0.25	0.28	0.29	2.1	7.2 to 8.4	7.2 to 8.4	7.2 to 8.4	inhibition (HCT-116 [7]): Active
COc1cc2c(cc1C(=O)Nc1ccccc1)CC[C@H]1C(C)(C)C(=O)C(C#N)=C[C@]21C	0.76	–	–	–	–	–	–	–
CCOc1ccc(NC(=O)c2cc3c(cc2OC)[C@@]2(C)C=C(C#N)C(=O)C(C)(C)[C@@H]2CC3)cc1	0.82	–	–	–	–	–	–	–
COc1cc2c(cc1C(=O)NCC(=O)O)CC[C@H]1C(C)(C)C(=O)C(C#N)=C[C@]21C	> 50	–	–	–	–	–	–	–
COc1cc2c(cc1C(=O)Oc1ccccc1)CC[C@H]1C(C)(C)C(=O)C(C#N)=C[C@]21C	1.31	–	–	–	–	–	–	–
COc1cc2c(cc1C(=O)Nc1cccc(OC(F)(F)F)c1)CC[C@H]1C(C)(C)C(=O)C(C#N)=C[C@]21C	0.43	0.56	0.58	3.57	6.2 to 8.3	6.2 to 8.3	6.2 to 8.3	–
COC(=O)c1ccc(NC(=O)c2cc3c(cc2OC)[C@@]2(C)C=C(C#N)C(=O)C(C)(C)[C@@H]2CC3)cc1	0.69	–	–	–	–	–	–	–
COc1cc2c(cc1C(=O)NCc1ccc(OC(F)(F)F)cc1)CC[C@H]1C(C)(C)C(=O)C(C#N)=C[C@]21C	1.04	1.37	1.6	5.19	3.2 to 5	3.2 to 5	3.2 to 5	–
COc1cc2c(cc1C(=O)Nc1ccc(Cl)cc1)CC[C@H]1C(C)(C)C(=O)C(C#N)=C[C@]21C	0.67	–	–	–	–	–	–	–
COc1cc(Br)c(Nc2nc(-c3c(C)nc4ncccn34)cs2)c(Br)c1	0.65	0.61	0.59	1.03	1.6 to 1.7	1.6 to 1.7	1.6 to 1.7	Activity (HCT-116 [8]): inactive; Activity (HCT-116 [9]): inactive; inhibition (HCT-116 [7]): Dose-dependent effect; IC50 (HCT-116 [7]; HCT-116, 8 h): 0.7 µM; inhibition [10]: Dose-dependent effect; Activity (HCT-116 [11]): Dose-dependent effect; inhibition (HCT-116 [12]): Active; Activity (HCT-116 [13]): 79.7%; Activity (HCT-116 [14]): 14.74%; TGI (HCT-116 [15]): Active; Activity (Mus musculus [16]): Non-Toxic; Activity (HCT-116 [17]): Active; Activity (Mus musculus [18]): Active
COc1cc2c(cc1C(=O)Nc1ccc(C(C)=O)cc1)CC[C@H]1C(C)(C)C(=O)C(C#N)=C[C@]21C	2.1	–	–	–	–	–	–	inhibition (HCT-116 [7]): Active
COc1cc2c(cc1C(=O)Nc1ccc(OC(F)(F)F)cc1)CC[C@H]1C(C)(C)C(=O)C=C[C@]21C	4.56	4.09	5.67	17.1	3 to 3.8	3 to 3.8	3 to 3.8	inhibition (HCT-116 [7]): inactive
C=CCOc1ccc(NC(=O)c2cc3c(cc2OC)[C@@]2(C)C=C(C#N)C(=O)C(C)(C)[C@@H]2CC3)cc1	0.56	–	–	–	–	–	–	–
COc1cc2c(cc1C(=O)O)CC[C@H]1C(C)(C)C(=O)C(C#N)=C[C@]21C	> 50	–	–	–	–	–	–	–
COc1cc2c(cc1C(=O)Nc1ccc(C#N)cc1)CC[C@H]1C(C)(C)C(=O)C(C#N)=C[C@]21C	0.57	–	–	–	–	–	–	–
CC1(C)C(=O)C(C#N)=C[C@]2(C)c3cc(O)c(C(=O)Nc4ccc(OC(F)(F)F)cc4)cc3CC[C@@H]12	2	2.38	3.06	13.8	4.5 to 6.9	4.5 to 6.9	4.5 to 6.9	inhibition (HCT-116 [7]): inactive
CNC(=O)c1cc2c(cc1OC)[C@@]1(C)C=C(C#N)C(=O)C(C)(C)[C@@H]1CC2	8.54	–	–	–	–	–	–	–
COc1cc2c(cc1C(=O)Nc1ccc(C(N)=O)cc1)CC[C@H]1C(C)(C)C(=O)C(C#N)=C[C@]21C	0.85	–	–	–	–	–	–	–
COc1cc2c(cc1C(=O)NNc1ccc(OC(F)(F)F)cc1)CC[C@H]1C(C)(C)C(=O)C(C#N)=C[C@]21C	0.9	1.62	1.31	4.55	2.8 to 5	2.8 to 5	2.8 to 5	–
COc1cc2c(cc1C(=O)Nc1ccc(Br)cc1)CC[C@H]1C(C)(C)C(=O)C(C#N)=C[C@]21C	0.53	–	–	–	–	–	–	–
